≈ marks a conversion by molar mass, not a printed value.
Key:
Haemophilus influenzae [1] = test: Antibacterial activity against Haemophilus influenzae 551 infected in immunocompetent Sprague-Dawley rat assessed as reduction in lung CFU per gram of tissue at 50 mg/kg, po administered 5, 24 and 48 hrs post infection measured after 72 hrs; type: functional
Procedure, shortened: (§1)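 Male Sprague-Dawley rats (175–200 g), immunocompetent, infected intratracheally with H. influenzae 551 (0.05 mL) under light anesthesia. Dosing at 5, 24 and 48 h post infection: test agent 100 mg/kg/dose orally or 25 mg/kg/dose IV; azithromycin 50 mg/kg/dose orally. Six rats per dose. Lungs removed 72 h after treatment began, homogenized, serially diluted, plated on TSA-II, incubated overnight at 37 °C in 5% CO2; CFU/g lung calculated.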

Staphylococcus aureus [2] = test: Antibacterial activity against methicillin-resistant Staphylococcus aureus VL-137; type: functional
Procedure, shortened: (§2)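 Broth microdilution MIC following CLSI methods in cation-adjusted Mueller Hinton broth, prepared fresh and held at 4 °C before testing. Defibrinated horse blood added to the medium where appropriate. Runs accepted when quality control ranges for comparator antibiotics and ATCC QC strains were met.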

Streptococcus pneumoniae [3] = test: Antibacterial activity against Streptococcus pneumoniae SPN160; type: functional; procedure, shortened: as §2
Haemophilus influenzae [4] = test: Antibacterial activity against Haemophilus influenzae 551; type: functional
Procedure, shortened: (§3)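 MIC by broth microdilution in liquid medium per CLSI, in cation-adjusted Mueller Hinton broth made fresh and held at 4 °C before testing. Horse blood (defibrinated) added to the medium where appropriate. Runs were accepted only when the comparator antibiotics and ATCC QC strains fell within their recommended ranges.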

Streptococcus pyogenes = test: Antibacterial activity against Streptococcus pyogenes; type: functional; procedure, shortened: as §3
Moraxella catarrhalis = test: Antibacterial activity against Moraxella catarrhalis; type: functional; procedure, shortened: as §3
Staphylococcus aureus [5] = test: Antibacterial activity against methicillin-resistant Staphylococcus aureus VL-137 infected in neutropenic Balb/c mouse assessed as reduction in lung CFU at 50 mg/kg, po administered 2 and 12 hrs post infection measured 24 hrs post treatment; type: functional
Procedure, shortened: (§4)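 Female Balb/c mice (18−20 g) made neutropenic with IP cyclophosphamide, 150 and 100 mg/kg on days −4 and −1. Intranasal infection under light anesthesia. Treatment at 2 and 12 h post infection, oral 50 mg/kg/dose or IV 10 mg/kg/dose, six mice per group. At 24 h lungs were homogenized and plated on TSA (37 °C, 5% CO₂, overnight). Read-out is CFU/g lung.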

Staphylococcus aureus [6] = test: Antibacterial activity against methicillin-resistant Staphylococcus aureus VL-137 infected in neutropenic Balb/c mouse assessed as reduction in lung CFU at 10 mg/kg, iv administered 2 and 12 hrs post infection measured 24 hrs post treatment; type: functional; procedure, shortened: as §4
Streptococcus pneumoniae [7] = test: Antibacterial activity against Streptococcus pneumoniae 1629 infected in immunocompetent CD-1 mouse infection model assessed as reduction in lung CFU at 30 mg/kg, po administered 5, 24 and 36 hrs post infection measured 48 hrs post treatment
Staphylococcus aureus [8] = test: Antibacterial activity against tetracycline-susceptible Staphylococcus aureus ATCC 13709 Smith isolate SA100; type: functional; procedure, shortened: as §2
Staphylococcus aureus [9] = test: Antibacterial activity against tetracycline-resistant Staphylococcus aureus isolate SA161 expressing TetM gene; type: functional; procedure, shortened: as §2
Staphylococcus aureus [10] = test: Antibacterial activity against tetracycline-resistant Staphylococcus aureus isolate SA158 expressing TetK gene; type: functional
Streptococcus pneumoniae [11] = test: Antibacterial activity against Streptococcus pneumoniae ATCC 49619 isolate 106; type: functional; procedure, shortened: as §3
Streptococcus pneumoniae [12] = test: Antibacterial activity against tetracycline-resistant Streptococcus pneumoniae isolate 160 expressing tetM gene; type: functional
Escherichia coli [13] = test: Antibacterial activity against Escherichia coli ATCC 25922 isolate 107; type: functional; procedure, shortened: as §3
Escherichia coli [14] = test: Antibacterial activity against Escherichia coli isolate EC155 expressing tetA gene; type: functional; procedure, shortened: as §3
Klebsiella pneumoniae = test: Antibacterial activity against Klebsiella pneumoniae ATCC 13883; type: functional; procedure, shortened: as §3
Staphylococcus aureus [15] = test: Antibacterial activity against Staphylococcus aureus ATCC 13709 infected in CD-1 mouse assessed as increase in survival at 3 mg/kg, iv administered as single dose 1 hr post infection measured after 48 hrs post infection; type: functional
Procedure, shortened: (§5)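 Mouse septicemia screen: S. aureus grown to log phase, diluted in 5% mucin to give 90% mortality within 48 h, inoculum 1.98 × 10⁶ CFU/mouse, 0.5 mL intraperitoneal into female CD-1 mice (18−20 g). Six mice per group. Single 30 mg/kg oral gavage or 3 mg/kg IV dose 1 h post infection. Infection controls received sterile water vehicle. Survival recorded at 48 h.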

Staphylococcus aureus [16] = test: Antibacterial activity against Staphylococcus aureus ATCC 13709 infected in CD-1 mouse assessed as increase in survival at 30 mg/kg, po administered as single dose 1 hr post infection measured after 48 hrs post infection; type: functional; procedure, shortened: as §5
Staphylococcus aureus [17] = test: Antibacterial activity against Staphylococcus aureus ATCC 13709 infected in po dosed CD-1 mouse assessed as increase in survival administered as single dose 1 hr post infection measured after 48 hrs post infection; type: functional; conditions: ATCC 13709, po, read-out: PD50
[18] = (§6) Oral bioavailability in CD1 mouse at 30 mg/kg; type: ADME, organism-based; conditions: CD1, mouse, in vivo
[19] = Oral bioavailability in rat; type: ADME, organism-based; conditions: in vivo
[20] = Oral bioavailability in human; type: ADME, organism-based; conditions: in vivo
Mus musculus = test: as §6; type: ADME, organism-based; conditions: mouse, in vivo, BLD = below limit of detection
Acinetobacter baumannii = test: Antibacterial activity against Acinetobacter baumannii; type: functional; procedure, shortened: as §3
Haemophilus influenzae [21] = test: Antibacterial activity against Haemophilus influenzae 551 infected in immunocompetent Sprague-Dawley rat assessed as reduction in lung CFU per gram of tissue at 100 mg/kg, po administered 5, 24 and 48 hrs post infection measured after 72 hrs; type: functional; procedure, shortened: as §1
Haemophilus influenzae [22] = test: Antibacterial activity against Haemophilus influenzae 551 infected in immunocompetent Sprague-Dawley rat assessed as reduction in lung CFU per gram of tissue at 25 mg/kg, iv administered 5, 24 and 48 hrs post infection measured after 72 hrs; type: functional; procedure, shortened: as §1

Compound | MIC50 (Staphylococcus aureus [2]) [µg/mL] | MIC90 (Staphylococcus aureus [2]) [µg/mL] | MIC50 (Streptococcus pneumoniae [3]) [µg/mL] | MIC90 (Streptococcus pneumoniae [3]) [µg/mL] | MIC50 (Haemophilus influenzae [4]) [µg/mL] | MIC90 (Haemophilus influenzae [4]) [µg/mL] | MIC (Streptococcus pyogenes) [µg/mL] | MIC50 (Streptococcus pyogenes) [µg/mL] | MIC90 (Streptococcus pyogenes) [µg/mL] | MIC50 (Moraxella catarrhalis) [µg/mL] | MIC (Staphylococcus aureus [8]) [µg/mL] | MIC (Staphylococcus aureus [9]) [µg/mL] | MIC (Staphylococcus aureus [10]) [µg/mL] | MIC (Streptococcus pneumoniae [11]) [µg/mL] | MIC (Streptococcus pneumoniae [12]) [µg/mL] | MIC (Escherichia coli [13]) [µg/mL] | MIC (Escherichia coli [14]) [µg/mL] | MIC (Klebsiella pneumoniae) [µg/mL] | survival at 3 mg/kg (Staphylococcus aureus [15]) [%] | survival at 30 mg/kg (Staphylococcus aureus [16]) [%] | other results
CC[C@H]1OC(=O)[C@H](C)[C@@H](O[C@H]2C[C@@](C)(OC)[C@@H](O)[C@H](C)O2)[C@H](C)[C@@H](O[C@@H]2O[C@H](C)C[C@H](N(C)C)[C@H]2O)[C@](C)(O)C[C@@H](C)CN(C)[C@H](C)[C@@H](O)[C@]1(C)O [AZITHROMYCIN] | – | – | – | – | – | – | – | – | – | – | – | – | – | – | – | – | – | – | – | – | log10CFU/g (Haemophilus influenzae [1]): >=6
CC(=O)NC[C@H]1CN(c2ccc(N3CCOCC3)c(F)c2)C(=O)O1 [LINEZOLID] | 2 (≈ 5.93 µM) | 4 (≈ 11.9 µM) | 1 (≈ 2.96 µM) | 1 (≈ 2.96 µM) | 8 (≈ 23.7 µM) | 16 (≈ 47.4 µM) | 1 (≈ 2.96 µM) | 1 (≈ 2.96 µM) | 2 (≈ 5.93 µM) | 8 (≈ 23.7 µM) | – | – | – | – | – | – | – | – | – | – | MIC (Haemophilus influenzae [4]): 8 µg/mL (≈ 23.7 µM); MIC90 (Moraxella catarrhalis): 8 µg/mL (≈ 23.7 µM); log10CFU/g (Staphylococcus aureus [5]): 2.46; log10CFU/g (Staphylococcus aureus [6]): 1.29; log10CFU/g (Streptococcus pneumoniae [7]): 3.56
CN(C)c1cc(CNCC(C)(C)C)c(O)c2c1C[C@H]1C[C@H]3[C@H](N(C)C)C(O)=C(C(N)=O)C(=O)[C@@]3(O)C(O)=C1C2=O [OMADACYCLINE] | – | – | – | – | – | – | – | – | – | – | 0.5 (≈ 0.898 µM) | 2 (≈ 3.59 µM) | 0.25 (≈ 0.449 µM) | 0.031 (≈ 0.0557 µM) | 0.125 (≈ 0.225 µM) | 2 (≈ 3.59 µM) | 16 (≈ 28.7 µM) | 2 (≈ 3.59 µM) | 100 | 33 | ED50 (Staphylococcus aureus [17]): 30.3 mg/kg; bioavailability [18]: 1.5%; bioavailability [19]: 0.7%; bioavailability [20]: 33%
CN(C)[C@@H]1C(O)=C(C(N)=O)C(=O)[C@@]2(O)C(O)=C3C(=O)c4c(O)cccc4[C@@](C)(O)[C@H]3C[C@@H]12 [TETRACYCLINE] | – | – | – | – | – | – | – | – | – | – | 1 (≈ 2.25 µM) | > 32 | – | 0.25 (≈ 0.563 µM) | – | 2 (≈ 4.5 µM) | > 32 | 4 (≈ 9 µM) | 100 | 100 | ED50 (Staphylococcus aureus [17]): 6.9 mg/kg; bioavailability [18]: 6.3%; bioavailability [20]: 50%
CN(C)c1cc(NC(=O)CNC(C)(C)C)c(O)c2c1C[C@H]1C[C@H]3[C@H](N(C)C)C(O)=C(C(N)=O)C(=O)[C@@]3(O)C(O)=C1C2=O [TIGECYCLINE] | – | – | – | – | – | – | – | – | – | – | 0.063 (≈ 0.108 µM) | 0.13 (≈ 0.222 µM) | 0.063 (≈ 0.108 µM) | 0.016 (≈ 0.0273 µM) | 0.016 (≈ 0.0273 µM) | 0.125 (≈ 0.213 µM) | 0.5 (≈ 0.854 µM) | 0.125 (≈ 0.213 µM) | 100 | 0 | F (Mus musculus): BLD
CN(C)[C@@H]1C(O)=C(C(N)=O)C(=O)[C@@]2(O)C(O)=C3C(=O)c4c(O)c(NC(=O)[C@@H]5CCCN5C)cc(F)c4C[C@H]3C[C@@H]12 [TP-271] | 0.031 (≈ 0.0555 µM) | 0.13 (≈ 0.233 µM) | 0.016 (≈ 0.0286 µM) | 0.016 (≈ 0.0286 µM) | 0.25 (≈ 0.448 µM) | 0.5 (≈ 0.895 µM) | 0.016 (≈ 0.0286 µM) | 0.016 (≈ 0.0286 µM) | 0.016 (≈ 0.0286 µM) | 0.016 (≈ 0.0286 µM) | 0.13 (≈ 0.233 µM) | 0.25 (≈ 0.448 µM) | 0.13 (≈ 0.233 µM) | 0.016 (≈ 0.0286 µM) | 0.016 (≈ 0.0286 µM) | 0.25 (≈ 0.448 µM) | 8 (≈ 14.3 µM) | 2 (≈ 3.58 µM) | 100 | 100 | bioavailability [19]: 5.7%; MIC (Streptococcus pneumoniae [3]): 0.016 µg/mL (≈ 0.0286 µM); MIC (Moraxella catarrhalis): 0.016 µg/mL (≈ 0.0286 µM); MIC90 (Moraxella catarrhalis): 0.016 µg/mL (≈ 0.0286 µM); MIC50 (Acinetobacter baumannii): 0.13 µg/mL (≈ 0.233 µM); MIC90 (Acinetobacter baumannii): 1 µg/mL (≈ 1.79 µM); log10CFU/g (Staphylococcus aureus [5]): 1.99; log10CFU/g (Staphylococcus aureus [6]): 3.03; log10CFU/g (Haemophilus influenzae [21]): 1.77; log10CFU/g (Haemophilus influenzae [22]): 4.87; log10CFU/g (Streptococcus pneumoniae [7]): 4.75

— ChEMBL document CHEMBL2057101, “Fluorocyclines. 2. Optimization of the C-9 side-chain for antibacterial activity and oral efficacy” (J Med Chem, 2012)
